Screening results (PubChem)
A selection: hits, their analogues and other compounds. The true share with any hit is near 2.2%.
ERAP1 HTS inh: inhibitors of human ERAP1 aminopeptidase. Q9NZ08. recombinant ERAP1, Leu-AMC fluorescence, 60 min. inhibition, % at 10.7 µM. actives 0.15% (n = 340,000);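 active = mean replicate inhibition of at least 30%, or all replicates individually reaching that 30% level; inactive = mean below 30% and not every replicate reaching it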;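 also: 0% = neutral control wells and 100% = L-leucinethiol positive control wells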
PGC1a acetyl inh: PGC1a acetylation modulation, inhibitor mode; U2OS PGC1a acetylation, AlphaScreen anti-acetyl-lysine; with virally co-expressed GCN5 acetyltransferase; inhibition, % at 15.6 µM; actives 0.17% (n = 350,000); AID 651687;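 active = every replicate shows inhibition of at least 40%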;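 also: 0% = neutral control wells and 100% = positive control wells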
FGF22 binding: FGF22 (human) thermal shift binding | Q9HCT0 | recombinant FGF22 thermal shift, SYPRO orange fluorescence; percent of sucrose octasulfate shift, DMSO zero | activity (Tm shift, normalised), % at 9.99 µM | actives 1.5% (n = 340,000);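 active = mean Tm shift, scaled 0 neutral to 100 positive control, at about 1.3% or above, every replicate too, limit read from the data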
Target sequence (Q9HCT0 whole entry, looked up): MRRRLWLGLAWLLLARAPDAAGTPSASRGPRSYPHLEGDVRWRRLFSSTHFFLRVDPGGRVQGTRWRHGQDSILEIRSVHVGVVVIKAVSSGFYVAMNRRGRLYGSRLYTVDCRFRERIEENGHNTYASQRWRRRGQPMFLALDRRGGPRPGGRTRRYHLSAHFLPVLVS
FN deposition inh: fibronectin deposition inhibition; inhibition, % at 12.6 µM; AID 743247; actives 0.086% (n = 350,000); AH1F fibroblasts, Alexa488-fibronectin deposition fluorescence, overnight;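 active = mean inhibition across replicates of 30% or more, regardless of how many single replicates reach that level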;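 also: positive control wells lacked labelled fibronectin entirely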
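Assay system: AH1F fibroblasts assembling fluorescent fibronectin matrix; Amount: 10000 AH1F cells per well; Buffer or medium: DMEM, 2% serum; Probe or stimulus: Alexa488-fibronectin, 24 nM final in well; Doses: single compound dose, delivered by pin transfer; Incubation: 1 h adhesion, overnight exposure; Measured by: fluorescence 485/525 nm; Read-out: fibronectin deposition inhibition.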
SIRT5 inh: inhibitors of human sirtuin-5 desuccinylase; Purified SirT5, succinyl-peptide AMC, trypsin-coupled fluorescence; actives 1.1% (n = 330,000); inhibition, % at 15 µM; Q9NXA8; in the data active = inhibition above about 15%
Target sequence (Q9NXA8 whole entry, looked up): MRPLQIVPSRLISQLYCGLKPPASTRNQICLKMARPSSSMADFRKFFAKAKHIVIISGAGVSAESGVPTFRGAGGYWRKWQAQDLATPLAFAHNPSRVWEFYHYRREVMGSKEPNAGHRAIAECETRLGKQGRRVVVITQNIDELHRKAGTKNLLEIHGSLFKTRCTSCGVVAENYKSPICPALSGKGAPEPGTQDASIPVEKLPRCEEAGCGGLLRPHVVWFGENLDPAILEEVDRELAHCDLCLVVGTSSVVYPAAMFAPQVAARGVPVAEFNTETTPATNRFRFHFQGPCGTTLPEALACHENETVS
Active calls of the source: *; . = not tested or not shown; ! = repeats disagree.

SMILES | ERAP1 HTS inh | PGC1a acetyl inh | FGF22 binding | FN deposition inh | SIRT5 inh
C[C@@H]1CN([C@@H](C)CO)C(=O)c2cc(NC(=O)Nc3ccccc3)ccc2O[C@@H]1CN(C)S(=O)(=O)c1ccccc1 | -0.4 | -9.3 | -0.1 | . | -3.3
Cc1cccc(-c2ccc([C@H]3[C@H]4CN(S(=O)(=O)c5cccc(F)c5)CC(=O)N4[C@H]3CO)cc2)c1 | -2.6 | -9.7 | -0.4 | . | 19.1*
COc1ccc(C#Cc2ccc3c(c2)O[C@H](CN(C)C(=O)Nc2cccc(OC)c2)[C@@H](C)CN([C@H](C)CO)S3(=O)=O)cc1 | -0.1 | 16.6 | 0.4 | 10.9 | 16.9*
COc1ccc(CNC(=O)CCc2nnc3ccc(NCCCN4CCCC4=O)nn23)cc1 | -6.1 | 9.6 | 0.0 | -9.1 | 0.3
CCOc1ccc(CCNC(=O)COC(=O)Cn2cnc3c2c(=O)n(C)c(=O)n3C)cc1OCC | 47.8* | . | 0.0 | -2.1 | -5.4
CCNC(=O)C[C@@H]1CC[C@H]2[C@H](COc3ccc(NC(=O)c4cccs4)cc3C(=O)N2C)O1 | 0.4 | 8.7 | -0.1 | -9.3 | -4.3
CC(C)N(C(=O)COC(=O)[C@H](C)NC(=O)c1ccco1)c1ccccc1 | 1.5 | -2.2 | 0.1 | . | 30.7*
CC12CCC(=O)N1C(C(=O)Nc1nc(-c3ccc(F)c(F)c3)cs1)CS2 (stereo not given) | 2.9 | -3.6 | 0.2 | -2.0 | 15.2*
O=C(NCc1ccccc1)NC(O)C(Cl)(Cl)Cl (stereo not given) | -0.6 | 4.4 | 43.8* | -6.5 | 1.2
CCN(C(=O)c1cc2c(=O)n3ccccc3nc2n1C)C1CCCCC1 | 20.2 | . | -0.1 | 16.6 | -52.5
CC(C)NC(=O)N1C[C@H]2[C@@H](c3ccccc31)[C@@H](CO)N2Cc1ccccc1 | 0.5 | -0.3 | 0.5 | . | 0.8
CCN(Cc1ccccc1)S(=O)(=O)CCNC(=O)c1ccc(OC)cc1 | 0.7 | . | 0.0 | 0.2 | 35.0*
CCCC(=O)Nc1ccc2c(c1)C(=O)N(C)C[C@@H](OC)[C@H](C)CN(Cc1ccccc1)[C@@H](C)CO2 | -7.3 | 0.1 | 0.0 | -3.9 | -3.1
C/C=C/c1ccc2c(c1)O[C@H](CN(C)C(=O)C1CCCCC1)[C@H](C)CN([C@@H](C)CO)S2(=O)=O | -0.4 | 0.6 | 0.0 | . | -1.5
CN(C(=O)c1cc2c(=O)n3ccccc3nc2n1C)C1CCCCC1 | 60.8* | 3.8 | -0.2 | -2.7 | -43.1
C[C@@H]1CN([C@@H](C)CO)C(=O)c2cc(NC(=O)CCCCCC(=O)Nc3ccccc3N)ccc2O[C@@H]1CN(C)C(=O)Nc1ccc2c(c1)OCO2 | -1.9 | -5.9 | -0.1 | . | .
COc1ccc(-c2cccc(C3CC=CC4C3C(=O)N(Cc3ccccc3)C4c3ccc(C(F)(F)F)cc3)c2)cc1 (stereo not given) | -1.3 | -9.2 | 0.3 | -3.5 | 18.6*
CCSc1nnc(CSc2ncccn2)n1C | 2.9 | . | 43.5* | -1.1 | -3.2
COc1ccc(S(=O)(=O)Nc2ccc3c(c2)C(=O)N([C@@H](C)CO)C[C@@H](C)[C@@H](CN(C)S(=O)(=O)c2ccc(C)cc2)OCCCC[C@H](C)O3)cc1 | 1.0 | 2.5 | -0.7 | -33.0 | 8.1
CCCCCC(=O)Nc1cc(S(=O)(=O)N2CCCCC2)ccc1N1CCCCC1 | 0.1 | -5.5 | 0.3 | 0.0 | -3.7
COc1cc(/C=C(/C#N)c2nc3ccccc3[nH]2)ccc1OCc1ccc(C(=O)O)o1 | 23.5 | 3.7 | 1.3 | . | 17.8*
CC(Sc1nnc(-c2cccnc2)n1C)C(=O)N1CCOCC1 (stereo not given) | 30.5* | . | 0.4 | -1.7 | -1.4
C[C@@H]1CN([C@H](C)CO)C(=O)c2cc(NS(=O)(=O)c3ccc(F)cc3)ccc2O[C@@H]1CN(C)Cc1ccc(-c2ccccc2)cc1 | 0.1 | -1.2 | 0.3 | . | 15.9*
COC(=O)C(c1ccccc1)C1(O)CC(C)N(C)CC1C (stereo not given) | -0.9 | -2.7 | 0.0 | -4.8 | 25.8*
NC(=S)NN=C1CCC2(CCCCC2)CC1 | 1.8 | 6.4 | -0.1 | 1.9 | 25.3*
SMILES | ERAP1 HTS inh | PGC1a acetyl inh | FGF22 binding | FN deposition inh | SIRT5 inh
C#CC[N+](C)(C)CCCCCCCCCC | 7.7 | -12.4 | 0.2 | 21.6 | -0.1
COc1ccccc1CN1[C@@H](CO)[C@@H]2c3ccccc3N(C(=O)C3CCCCC3)C[C@@H]21 | -0.3 | -29.3 | -0.4 | . | -0.1
C#CCCCCCCCCC(=O)NCCCC | -6.8 | -3.3 | 43.3* | 0.4 | 2.3
Cc1cc(C)n(-c2ccc(C(=O)Nc3ccc4c(c3)OCCO4)cc2)n1 | . | -6.2 | . | . | .
C[C@H](CO)N1C[C@H](C)[C@@H](CN(C)C(=O)NC2CCCC2)Oc2cc(/C=C/c3ccccc3)ccc2S1(=O)=O | 0.1 | -2.4 | 0.0 | 5.4 | 0.3
O=C(CC1C(=O)NCCN1CCCc1ccccc1)NCCc1ccccc1Cl (stereo not given) | 5.5 | 1.2 | -0.2 | 9.7 | 15.4*
COC(=O)C1C(c2ccc(N(C)C)cc2)C(C(=O)OC)S(=O)(=O)CS1(=O)=O (stereo not given) | -5.0 | . | 43.0* | 0.7 | 1.5
CCCN1C(=O)/C(=C/c2ccco2)SC1=Nc1ccc(OC)cc1 | . | 6.1 | . | . | .
CCc1ccccc1NCC(=O)Nc1ccccc1C(=O)OC | -0.5 | . | 43.8* | -6.7 | -1.0
OC(Cc1ccccc1)c1ncc(-c2ccc(Cl)cc2)[nH]1 (stereo not given) | -4.8 | . | 0.9 | -3.5 | -4.1
Cc1ccc(S(=O)(=O)N(C)C[C@H]2OCCCC[C@H](C)Oc3ccc(NC(=O)NC4CCCCC4)cc3C(=O)N([C@H](C)CO)C[C@@H]2C)cc1 | 4.0 | -1.7 | -0.1 | 3.4 | 3.4
Cc1cc(=O)oc2c(CN3CCCC3)c(O)ccc12 | 40.7* | 3.1 | -0.3 | -7.7 | -171.1
CCCC#Cc1cnc2c(c1)C(=O)N([C@H](C)CO)C[C@@H](C)[C@@H](CN(C)S(=O)(=O)c1cccc(OC)c1)O2 | -1.9 | -0.4 | -0.2 | . | 1.6
CC(C)Oc1cccc(C(=O)C2CCCN(Cc3ccc(Oc4ncccn4)cc3)C2)c1 (stereo not given) | 0.6 | -1.1 | 42.9* | 0.2 | -0.8
C[C@H]1CCCCO[C@H](CN(C)C(=O)Nc2cccc3ccccc23)[C@@H](C)CN([C@@H](C)CO)C(=O)c2cc(NC(=O)Nc3ccccc3)ccc2O1 | . | -28.9 | 0.0 | -1.9 | .
COc1cccc(NC(=O)C(c2ccccc2)N2CCCC2)c1 (stereo not given) | 6.6 | -19.5 | 43.2* | . | -3.2
S=C(NCc1ccccc1)N1CCn2cccc2C1c1ccncc1 (stereo not given) | 4.3 | 5.7 | 0.0 | 4.1 | -1.2
CC(=O)N1CCN(C(=O)c2cccc(S(=O)(=O)N3CCN(c4ccccc4)CC3)c2)CC1 | -1.2 | . | 0.0 | -0.1 | -2.4
C[C@H]1CN([C@@H](C)CO)C(=O)Cc2cc(NC(=O)CCCCCC(=O)Nc3ccccc3N)ccc2O[C@@H]1CN(C)Cc1ccc(Oc2ccccc2)cc1 | -0.3 | -5.6 | -0.3 | . | 28.8*
Cc1ccc(CN(C)C[C@@H]2OCc3cn(nn3)CCCC(=O)N([C@H](C)CO)C[C@@H]2C)cc1 | 0.3 | 9.7 | 0.1 | 1.2 | -2.0
C[C@@H]1CCCCO[C@@H](CN(C)Cc2ccc(C(F)(F)F)cc2)[C@H](C)CN([C@@H](C)CO)C(=O)c2cc(NS(=O)(=O)c3ccccc3)ccc2O1 | -2.9 | 5.1 | . | -6.3 | 20.9*
